ChEMBL document CHEMBL4813926, “Auyuittuqamides A-D, Cyclic Decapeptides from Sesquicillium microsporum RKAG 186 Isolated from Frobisher Bay Sediment” (J Nat Prod, 2021)
The source made the active and inactive calls. No cut-off for these calls is given here. Where a SMILES comes first, the peptide text is derived from it. [ ]: non-standard residue; d: D form. NMeF = CN[C@@H](Cc1ccccc1)C(=O)O; NMeT = CN[C@H](C(=O)O)[C@@H](C)O; NMeV = CN[C@H](C(=O)O)C(C)C

How the values were obtained:
Keratinocyte = experiment: Cytotoxicity against human epidermal keratinocytes assessed as reduction in cell viability measured after 24 hrs by Alamar blue assay; type: cell-based
Outline: (§1)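 Cells in 96-well culture plates, in triplicate. Viability taken 24 h after treatment with Alamar Blue redox dye. Fluorescence read at 560/12 nm excitation and 590 nm emission, at time zero and 4 h after dye addition.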

Candida albicans = experiment: Antifungal activity against Candida albicans ATCC 14035 up to 128 uM measured after 22 hrs by CLSI protocol based microbroth dilution assay; type: functional, organism-based; conditions: dose microM <=128, time 22.0 hrs
Outline: (§2)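 96-well microbroth dilution run to CLSI standards. OD 600 nm read at time zero and at the end, after 22 h incubation at 37 °C, to give growth inhibition.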

Pseudomonas aeruginosa = experiment: Antimicrobial activity against Pseudomonas aeruginosa ATCC 14210 up to 128 uM measured after 22 hrs by CLSI protocol based microbroth dilution assay; type: functional, organism-based; conditions: dose microM <=128, time 22.0 hrs; outline: as §2
Enterococcus faecium = experiment: Antimicrobial activity against vancomycin-resistant Enterococcus faecium EF379 up to 128 uM measured after 22 hrs by CLSI protocol based microbroth dilution assay; type: functional, organism-based; conditions: dose microM <=128, time 22.0 hrs
Outline: (§3)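 CLSI broth microdilution in 96-well format. Growth inhibition was read as absorbance at 600 nm at time zero and after 22 h incubation at 37 °C.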

MCF7 = experiment: Cytotoxicity against ER positive human MCF7 cells assessed as reduction in cell viability measured after 24 hrs by Alamar blue assay; type: functional, cell-based; conditions: MCF7, 24 h; outline: as §1
Staphylococcus aureus = experiment: Antimicrobial activity against methicillin-resistant Staphylococcus aureus ATCC 33591 up to 128 uM measured after 22 hrs by CLSI protocol based microbroth dilution assay; type: functional, organism-based; conditions: dose microM <=128, time 22.0 hrs; outline: as §3
[1] = Cytotoxicity against ER negative human HTB26 cells assessed as reduction in cell viability measured after 24 hrs by Alamar blue assay; type: functional, cell-based; conditions: HTB26, 24 h; outline: as §1
Staphylococcus warneri = experiment: Antimicrobial activity against Staphylococcus warneri ATCC 17917 up to 128 uM measured after 22 hrs by CLSI protocol based microbroth dilution assay; type: functional, organism-based; conditions: dose microM <=128, time 22.0 hrs; outline: as §2

SMILES	IC50 (Keratinocyte) [µM]	Activity (Candida albicans)	Activity (Pseudomonas aeruginosa)	Activity (Enterococcus faecium)	IC50 (MCF7) [µM]	Activity (Staphylococcus aureus)	IC50 [1] [µM]	Activity (Staphylococcus warneri)
CC[C@@H](C)[C@@H]1NC(=O)CNC(=O)[C@H](Cc2ccccc2)N(C)C(=O)[C@H](C(C)C)NC(=O)[C@H]([C@@H](C)O)N(C)C(=O)[C@H](CC(C)C)NC(=O)CNC(=O)[C@H](C(C)C)N(C)C(=O)[C@H](C(C)C)NC(=O)[C@H](CO)NC1=O	> 10	inactive	inactive	inactive	> 10	inactive	> 10	inactive
CC[C@H](C)[C@@H]1NC(=O)CNC(=O)[C@H](Cc2ccccc2)N(C)C(=O)[C@H]([C@@H](C)CC)NC(=O)[C@H]([C@@H](C)O)N(C)C(=O)[C@H](CC(C)C)NC(=O)CNC(=O)[C@H](C(C)C)N(C)C(=O)[C@H]([C@@H](C)CC)NC(=O)[C@H](CO)NC1=O (cyclo(GISI[NMeV]GL[NMeT]I[NMeF]))	> 10	inactive	inactive	inactive	> 10	inactive	> 10	inactive
CC[C@H](C)[C@@H]1NC(=O)CNC(=O)[C@H](Cc2ccccc2)N(C)C(=O)[C@H]([C@@H](C)CC)NC(=O)[C@H]([C@@H](C)O)N(C)C(=O)[C@H](CC(C)C)NC(=O)CNC(=O)[C@H](C(C)C)N(C)C(=O)[C@H](C(C)C)NC(=O)[C@H](CO)NC1=O (cyclo(GISV[NMeV]GL[NMeT]I[NMeF]))	> 10	inactive	inactive	inactive	> 10	inactive	> 10	inactive
CC(C)C[C@@H]1NC(=O)CNC(=O)[C@H](C(C)C)N(C)C(=O)[C@H](C(C)C)NC(=O)[C@H](CO)NC(=O)[C@H](C(C)C)NC(=O)CNC(=O)[C@H](Cc2ccccc2)N(C)C(=O)[C@H](C(C)C)NC(=O)[C@H]([C@@H](C)O)N(C)C1=O (cyclo(GL[NMeT]V[NMeF]GVSV[NMeV]))	> 10	inactive	inactive	inactive	> 10	inactive	> 10	inactive
